Source: ChEMBL document CHEMBL5647691, “CDKN2A/p16 Loss Implicates CDK4 as a Therapeutic Target in Imatinib-Resistant Dermatofibrosarcoma Protuberans” (Mol Cancer Ther, 2015)
Active and inactive are the calls of the source. No cut-off for these calls is given here.

Key:
[1] = Antiproliferative activity against human Imatinib-resistant DFSP105 cells assessed as cell growth inhibition incubated for 48 hrs by BrdU cell proliferation assay; format: functional
Outline: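 DFSP105 cells (IMDM, 15% FBS, passages 10-30) seeded at 2500/well; drug added in fresh medium 24 h after plating, 48 h exposure, BrdU added for final 24 h. Proliferation read by BrdU chemiluminescent ELISA; GI50 = 50% growth inhibition concentration.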

[2] = molecular target: T1, Retinoblastoma-associated protein (Homo sapiens) (UniProt P06400); assay: Inhibition of RB1 phosphorylation at S795 residue in human Imatinib-resistant DFSP105 cells at […] incubated for 24 hrs by Western blot analysis; format: cell-based; conditions: Imatinib-resistant DFSP105 cell
T1 sequence (whole entry): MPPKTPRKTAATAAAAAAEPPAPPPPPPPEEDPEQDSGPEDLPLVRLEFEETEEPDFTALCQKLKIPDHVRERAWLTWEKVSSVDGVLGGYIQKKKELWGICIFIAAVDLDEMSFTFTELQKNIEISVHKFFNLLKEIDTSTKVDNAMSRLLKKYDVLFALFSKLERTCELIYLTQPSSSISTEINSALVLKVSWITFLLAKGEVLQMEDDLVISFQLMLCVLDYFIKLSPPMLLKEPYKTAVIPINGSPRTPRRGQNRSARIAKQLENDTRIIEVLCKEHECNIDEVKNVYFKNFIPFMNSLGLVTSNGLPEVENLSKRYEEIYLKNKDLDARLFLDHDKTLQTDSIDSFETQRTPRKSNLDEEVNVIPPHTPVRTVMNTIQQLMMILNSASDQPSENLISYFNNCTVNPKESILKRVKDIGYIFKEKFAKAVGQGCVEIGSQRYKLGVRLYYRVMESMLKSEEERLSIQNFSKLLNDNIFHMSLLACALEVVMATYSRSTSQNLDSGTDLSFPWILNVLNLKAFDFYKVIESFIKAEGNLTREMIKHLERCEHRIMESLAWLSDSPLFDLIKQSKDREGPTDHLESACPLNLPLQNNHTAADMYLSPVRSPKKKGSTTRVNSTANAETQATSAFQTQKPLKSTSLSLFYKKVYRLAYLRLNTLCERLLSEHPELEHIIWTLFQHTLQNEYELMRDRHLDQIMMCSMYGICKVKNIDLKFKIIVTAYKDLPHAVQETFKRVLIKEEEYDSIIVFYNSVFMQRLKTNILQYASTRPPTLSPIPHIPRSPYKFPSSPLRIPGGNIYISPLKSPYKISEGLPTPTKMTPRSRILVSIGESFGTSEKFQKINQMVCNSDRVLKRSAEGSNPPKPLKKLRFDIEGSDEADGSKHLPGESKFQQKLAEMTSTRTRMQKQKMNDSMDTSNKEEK
Outline: (§1)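 DFSP105 cells treated 24 h with CDK4/6 inhibitor over a dose series; whole-cell lysates cleared 14,000 rpm 30 min 4°C, protein by Bradford, then immunoblotting for phospho-RB1 and cyclin A.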

[3] = molecular target: T1, Retinoblastoma-associated protein (Homo sapiens); assay: Inhibition of RB1 phosphorylation at S807 residue in human Imatinib-resistant DFSP105 cells at […] incubated for 24 hrs by Western blot analysis; format: cell-based; conditions: Imatinib-resistant DFSP105 cell; outline: as §1
[4] = molecular target: T1, Retinoblastoma-associated protein (Homo sapiens); assay: Inhibition of RB1 phosphorylation at S811 residue in human Imatinib-resistant DFSP105 cells at […] incubated for 24 hrs by Western blot analysis; format: cell-based; conditions: Imatinib-resistant DFSP105 cell; outline: as §1
[5] = system: Imatinib-resistant DFSP105 cell; assay: Antiproliferative activity against human Imatinib-resistant DFSP105 cells assessed as decrease in Cyclin A expression at […] incubated for 24 hrs by Western blot analysis; format: functional, cell-based; outline: as §1
[6] = system: Imatinib-resistant DFSP105 cell; assay: Antitumor activity against human Imatinib-resistant DFSP105 cells xenografted in athymic nude mouse assessed as tumor growth inhibition by measuring tumor size at 75 mg/kg,po daily for 5 weeks; format: functional, organism-based
Outline: (§2)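 S.c. DFSP105 xenografts (2 million cells in Matrigel) in athymic nude mice, treated after ~5 weeks establishment with daily gavage: imatinib 75 mg/kg in water or PD-0332991 150 mg/kg in HCl/Cremophor EL/PEG 300/acetate pH 4.6 vehicle, versus untreated, for 5 weeks. Tumor volume and body weight monitored weekly; mean ± SE.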

[7] = system: Imatinib-resistant DFSP105 cell; assay: Antitumor activity against human Imatinib-resistant DFSP105 cells xenografted in athymic nude mouse assessed as tumor cell density at 75 mg/kg,po daily for 5 weeks by immunohistochemistry analysis; format: functional, organism-based
Outline: (§3)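 Athymic nude mice given 2 million DFSP105 cells s.c. in Matrigel; after ~5 weeks tumor establishment, daily gavage (imatinib 75 mg/kg in water; PD-0332991 150 mg/kg in HCl/Cremophor EL/PEG 300/acetate pH 4.6 vehicle) for 5 weeks. BrdU i.p. 2 h before CO2 euthanasia; resected tumors examined histologically for cell density and BrdU-positive nuclei.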

[8] = Toxicity in athymic nude mouse xenografted with human Imatinib-resistant DFSP105 cells assessed as body weight loss at 75 mg/kg,po daily for 5 weeks; format: organism-based; conditions: in vivo, 840 h; outline: as §2
[9] = molecular target: Platelet-derived growth factor receptor beta (Homo sapiens) (UniProt P09619); conditions: Imatinib-resistant DFSP105 cell, dose 500.0 nM
[10] = system: Imatinib-resistant DFSP105 cell; assay: Antitumor activity against human Imatinib-resistant DFSP105 cells xenografted in athymic nude mouse assessed as tumor growth inhibition by measuring tumor size at 150 mg/kg,po daily for 5 weeks; format: functional, organism-based; outline: as §2
[11] = system: Imatinib-resistant DFSP105 cell; assay: Antitumor activity against human Imatinib-resistant DFSP105 cells xenografted in athymic nude mouse assessed as decrease in RB1 phosphorylation at S795 residue in tumor at 150 mg/kg,po daily for 5 weeks by Western blot analysis; format: functional, organism-based
Outline: (§4)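 Nude mice bearing s.c. DFSP105 xenografts (2 million cells in Matrigel, ~5 weeks to establish) dosed daily by gavage at 150 mg/kg in HCl/Cremophor EL/PEG 300/acetate pH 4.6 vehicle for 5 weeks; tumor lysates (homogenized in ice-cold buffer with protease inhibitors) immunoblotted for phospho-RB1.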

[12] = system: Imatinib-resistant DFSP105 cell; assay: Antitumor activity against human Imatinib-resistant DFSP105 cells xenografted in athymic nude mouse assessed as decrease in RB1 phosphorylation at S807 residue in tumor at 150 mg/kg,po daily for 5 weeks by Western blot analysis; format: functional, organism-based; outline: as §4
[13] = system: Imatinib-resistant DFSP105 cell; assay: Antitumor activity against human Imatinib-resistant DFSP105 cells xenografted in athymic nude mouse assessed as tumor cell density at 150 mg/kg,po daily for 5 weeks by immunohistochemistry analysis; format: functional, organism-based; outline: as §3
[14] = Toxicity in athymic nude mouse xenografted with human Imatinib-resistant DFSP105 cells assessed as body weight loss at 150 mg/kg,po daily for 5 weeks; format: organism-based; conditions: in vivo, 840 h; outline: as §2

Sequence of Platelet-derived growth factor receptor beta (Homo sapiens) (P09619 whole entry): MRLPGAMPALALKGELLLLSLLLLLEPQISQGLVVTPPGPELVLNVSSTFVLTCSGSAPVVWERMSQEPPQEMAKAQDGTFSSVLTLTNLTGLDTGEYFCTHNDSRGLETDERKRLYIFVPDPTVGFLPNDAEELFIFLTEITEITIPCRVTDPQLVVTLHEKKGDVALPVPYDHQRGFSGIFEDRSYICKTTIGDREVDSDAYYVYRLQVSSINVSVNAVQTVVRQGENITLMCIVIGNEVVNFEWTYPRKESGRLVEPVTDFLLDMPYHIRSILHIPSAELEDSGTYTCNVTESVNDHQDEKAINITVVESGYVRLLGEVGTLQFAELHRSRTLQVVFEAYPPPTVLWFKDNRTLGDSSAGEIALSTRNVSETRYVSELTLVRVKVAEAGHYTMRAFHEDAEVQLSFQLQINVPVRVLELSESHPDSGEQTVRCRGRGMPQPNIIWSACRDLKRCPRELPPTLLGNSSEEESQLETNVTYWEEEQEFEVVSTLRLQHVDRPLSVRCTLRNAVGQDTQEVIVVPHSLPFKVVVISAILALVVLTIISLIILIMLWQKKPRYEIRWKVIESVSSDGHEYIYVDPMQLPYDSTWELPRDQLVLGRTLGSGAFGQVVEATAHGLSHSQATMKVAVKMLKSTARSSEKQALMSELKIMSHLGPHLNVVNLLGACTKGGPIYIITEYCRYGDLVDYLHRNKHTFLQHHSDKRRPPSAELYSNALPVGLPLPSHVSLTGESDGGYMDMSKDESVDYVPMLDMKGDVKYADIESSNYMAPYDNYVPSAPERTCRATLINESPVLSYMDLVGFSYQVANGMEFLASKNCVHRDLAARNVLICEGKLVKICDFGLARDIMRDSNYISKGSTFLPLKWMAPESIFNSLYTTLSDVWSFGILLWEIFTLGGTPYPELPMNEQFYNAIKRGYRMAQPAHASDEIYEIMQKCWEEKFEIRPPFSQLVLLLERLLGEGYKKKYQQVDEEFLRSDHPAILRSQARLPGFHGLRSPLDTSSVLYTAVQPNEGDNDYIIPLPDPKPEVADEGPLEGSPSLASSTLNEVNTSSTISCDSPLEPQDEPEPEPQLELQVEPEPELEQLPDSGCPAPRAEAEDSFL

| SMILES | inhibition [2] | inhibition [3] | inhibition [4] | inhibition [9] | GI50 [1] | Activity [5] | other results |
| --- | --- | --- | --- | --- | --- | --- | --- |
| CN(C)C(=O)c1cc2cnc(Nc3ccc(N4CCNCC4)cn3)nc2n1C1CCCC1 [RIBOCICLIB] | Active | Active | Active | – | 276 nM | Active | – |
| CS(=O)(=O)N1CCN(Cc2cc3nc(-c4cccc5[nH]ncc45)nc(N4CCOCC4)c3s2)CC1 [PICTILISIB] | – | – | – | – | 1900 nM | – | – |
| Cc1ccc(NC(=O)c2ccc(CN3CCN(C)CC3)cc2)cc1Nc1nccc(-c2cccnc2)n1 [IMATINIB] | – | – | – | Active | > 5000 nM | – | Activity [6]: inactive; Activity [7]: inactive; Activity [8]: Non-Toxic |
| CO[C@H]1C[C@@H]2CC[C@@H](C)[C@@](O)(O2)C(=O)C(=O)N2CCCC[C@H]2C(=O)O[C@H]([C@H](C)C[C@@H]2CC[C@@H](OCCO)[C@H](OC)C2)CC(=O)[C@H](C)/C=C(\C)[C@@H](O)[C@@H](OC)C(=O)[C@H](C)C[C@H](C)/C=C/C=C/C=C/1C [EVEROLIMUS] | – | – | – | – | 5 nM | – | – |

More lines, main results first:

| inhibition [2] | inhibition [3] | inhibition [4] | inhibition [9] | SMILES | GI50 [1] | Activity [5] | other results |
| --- | --- | --- | --- | --- | --- | --- | --- |
| Active | Active | Active | – | CC(=O)c1c(C)c2cnc(Nc3ccc(N4CCNCC4)cn3)nc2n(C2CCCC2)c1=O [PALBOCICLIB] | 160 nM | Active | Activity [10]: Active; Activity [11]: Active; Activity [12]: Active; Activity [13]: inactive; Activity [14]: Non-Toxic |
| – | – | – | Active | CCN(CC)CCNC(=O)c1c(C)[nH]c(/C=C2\C(=O)Nc3ccc(F)cc32)c1C [SUNITINIB] | > 5000 nM | – | – |
